From article PMC7909006 (Clinical cancer research : an official journal of the …, 2020)

How the values were obtained:
[1] = Phase I safety and tolerability: adverse events; type: in vivo
[2] = Plasma pharmacokinetics, noncompartmental analysis; type: in vivo, human
In short: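 Oral dosing once daily, BSA-based at 400, 600 or 800 mg/m2, rolling-six escalation. Peripheral blood sampled on C1 day 1 before dosing and at 0.5–24 h after, on day 15 before dosing and at 1–6 h after, and before dosing on day 16. Plasma assayed by validated LC-MS/MS (LLOQ 10 nmol/L). Cmax, Tmax, AUC and CL/F derived by noncompartmental analysis.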

Population PK modeling = assay: Population PK modeling; design: species or system human; conditions: for RP2D based on body weight (population PK): exposure matched to adults receiving 800 mg daily
In short: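 Nonlinear mixed-effects model: two compartments, sequential zero- and first-order absorption with lag time, linear elimination, and body weight as an allometric covariate on disposition parameters. Final-model estimates were used to simulate doses for ages 6–18 years that match steady-state exposure in adult TGCT patients given 800 mg daily.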

[3] = tested on: peripheral blood immune cells; assay: Pharmacodynamics: fold change in peripheral blood; type: in vivo, human
In short: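 Complete blood counts, including absolute monocyte count, were taken as safety labs before treatment, mid-C1, before C2–C9, then every other cycle and at end of therapy. Patients took the oral agent once daily on a continuous 28-day cycle, dosed by BSA at 400, 600 or 800 mg/m2.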

FC(F)(F)c1ccc(CNc2ccc(Cc3c[nH]c4ncc(Cl)cc34)cn2)cn1 [Pexidartinib]
Recommended phase II dose (RP2D), BSA based ([1]; human, in vivo, 28 days): 800 mg/m^2/day
Dose-limiting toxicities (DLT) ([1]; in vivo): No DLTs
Tolerability ([1]; in vivo, po): well tolerated
Maximum tolerated dose (MTD) ([1]; up to 800 mg/m^2/dose): not reached
AUC0–24 dependence on dose ([2]; DL1 to DL3): rose with increasing dose
Cmax dependence on dose ([2]; DL1 to DL3): rose with increasing dose
Accumulation ratio, median ([2]; day 15 vs day 1, DL3 (n=3)): 1.22
Clearance from concentration x time curves ([2]; first day of dosing): slow clearance
PK dose linearity ([2]; over three DLs): linear
RP2D based on body weight (population PK) (Population PK modeling; body weight < 30 kg): 400 mg daily
RP2D based on body weight (population PK) (Population PK modeling; body weight ≥ 30 & < 40 kg): 600 mg daily
RP2D based on body weight (population PK) (Population PK modeling; body weight ≥ 40 kg): 800 mg daily
AUC (Population PK modeling; human, plasma, oral, 800 mg, Steady-state AUC, 5th to 95th percentile, adult TGCT patients receiving 800 mg daily): 96 to 255 µg·h/mL
Absolute Immature Granulocyte, Med. Fold Change (95% CI) from Day 1 ([3]; 6–8 Days from C1, N=9): 0.50 (0.10, 1.00)
Immature granulocytes, Med. Fold Change (95% CI) from Day 1 ([3]; 6–8 Days from C1, N=9): 0.50 (0.08, 0.67)
Absolute Eosinophil Count, Med. Fold Change (95% CI) from Day 1 ([3]; 6–8 Days from C1, N=10): 0.76 (0.50, 1.07)
Eosinophils %, Med. Fold Change (95% CI) from Day 1 ([3]; 6–8 Days from C1, N=10): 0.78 (0.55, 1.04)
Absolute Basophil Count, Med. Fold Change (95% CI) from Day 1 ([3]; 6–8 Days from C1, N=12): 0.92 (0.50, 1.00)
Basophils %, Med. Fold Change (95% CI) from Day 1 ([3]; 6–8 Days from C1, N=12): 0.95 (0.50, 1.13)
Absolute Lymphocyte Count, Med. Fold Change (95% CI) from Day 1 ([3]; 6–8 Days from C1, N=13): 0.97 (0.68, 1.20)
Absolute Monocyte Count, Med. Fold Change (95% CI) from Day 1 ([3]; 6–8 Days from C1, N=13): 0.58 (0.35, 0.81)
Absolute Neutrophil Count, Med. Fold Change (95% CI) from Day 1 ([3]; 6–8 Days from C1, N=13): 0.90 (0.77, 1.26)
Hemoglobin (Hgb), Med. Fold Change (95% CI) from Day 1 ([3]; 6–8 Days from C1, N=13): 1.03 (0.97, 1.08)
Lymphocytes %, Med. Fold Change (95% CI) from Day 1 ([3]; 6–8 Days from C1, N=13): 0.96 (0.81, 1.29)
Monocytes %, Med. Fold Change (95% CI) from Day 1 ([3]; 6–8 Days from C1, N=13): 0.60 (0.40, 0.87)
Neutrophils % + bands, Med. Fold Change (95% CI) from Day 1 ([3]; 6–8 Days from C1, N=13): 1.08 (0.96, 1.13)
Platelet Count, Med. Fold Change (95% CI) from Day 1 ([3]; 6–8 Days from C1, N=13): 1.10 (0.84, 1.17)
White blood cell (WBC), Med. Fold Change (95% CI) from Day 1 ([3]; 6–8 Days from C1, N=13): 0.89 (0.78, 1.07)
Absolute Immature Granulocyte, Med. Fold Change (95% CI) from Day 1 ([3]; 14–16 Days from C1, N=9): 0.50 (0.19, 1.00)
Immature granulocytes, Med. Fold Change (95% CI) from Day 1 ([3]; 14–16 Days from C1, N=9): 0.46 (0.30, 0.67)
Absolute Basophil Count, Med. Fold Change (95% CI) from Day 1 ([3]; 14–16 Days from C1, N=11): 0.67 (0.50, 1.00)
Absolute Eosinophil Count, Med. Fold Change (95% CI) from Day 1 ([3]; 14–16 Days from C1, N=11): 1.00 (0.81, 1.27)
Basophils %, Med. Fold Change (95% CI) from Day 1 ([3]; 14–16 Days from C1, N=11): 0.83 (0.50, 1.13)
Eosinophils %, Med. Fold Change (95% CI) from Day 1 ([3]; 14–16 Days from C1, N=11): 0.97 (0.92, 1.53)
Absolute Lymphocyte Count, Med. Fold Change (95% CI) from Day 1 ([3]; 14–16 Days from C1, N=13): 0.88 (0.73, 1.03)
Absolute Monocyte Count, Med. Fold Change (95% CI) from Day 1 ([3]; 14–16 Days from C1, N=13): 0.56 (0.40, 0.89)
Absolute Neutrophil Count, Med. Fold Change (95% CI) from Day 1 ([3]; 14–16 Days from C1, N=13): 0.96 (0.64, 1.15)
Hemoglobin (Hgb), Med. Fold Change (95% CI) from Day 1 ([3]; 14–16 Days from C1, N=13): 0.97 (0.91, 1.00)
Lymphocytes %, Med. Fold Change (95% CI) from Day 1 ([3]; 14–16 Days from C1, N=13): 0.92 (0.87, 1.25)
Monocytes %, Med. Fold Change (95% CI) from Day 1 ([3]; 14–16 Days from C1, N=13): 0.67 (0.52, 0.89)
Neutrophils % + bands, Med. Fold Change (95% CI) from Day 1 ([3]; 14–16 Days from C1, N=13): 1.08 (0.96, 1.13)
Platelet Count, Med. Fold Change (95% CI) from Day 1 ([3]; 14–16 Days from C1, N=13): 0.97 (0.83, 1.13)
White blood cell (WBC), Med. Fold Change (95% CI) from Day 1 ([3]; 14–16 Days from C1, N=13): 0.85 (0.65, 1.06)
Absolute Immature Granulocyte, Med. Fold Change (95% CI) from Day 1 ([3]; 27–29 Days from C1, N=6): 0.20 (0.00, 2.50)
Immature granulocytes, Med. Fold Change (95% CI) from Day 1 ([3]; 27–29 Days from C1, N=6): 0.24 (0.00, 2.00)
Absolute Eosinophil Count, Med. Fold Change (95% CI) from Day 1 ([3]; 27–29 Days from C1, N=8): 0.63 (0.31, 5.37)
Eosinophils %, Med. Fold Change (95% CI) from Day 1 ([3]; 27–29 Days from C1, N=8): 0.76 (0.48, 4.19)
Absolute Basophil Count, Med. Fold Change (95% CI) from Day 1 ([3]; 27–29 Days from C1, N=9): 0.33 (0.00, 0.67)
Basophils %, Med. Fold Change (95% CI) from Day 1 ([3]; 27–29 Days from C1, N=9): 0.22 (0.00, 0.83)
Absolute Lymphocyte Count, Med. Fold Change (95% CI) from Day 1 ([3]; 27–29 Days from C1, N=10): 0.86 (0.60, 1.21)
Absolute Monocyte Count, Med. Fold Change (95% CI) from Day 1 ([3]; 27–29 Days from C1, N=10): 0.64 (0.26, 0.88)
Absolute Neutrophil Count, Med. Fold Change (95% CI) from Day 1 ([3]; 27–29 Days from C1, N=10): 0.70 (0.46, 1.66)
Hemoglobin (Hgb), Med. Fold Change (95% CI) from Day 1 ([3]; 27–29 Days from C1, N=10): 1.03 (0.95, 1.13)
Lymphocytes %, Med. Fold Change (95% CI) from Day 1 ([3]; 27–29 Days from C1, N=10): 1.28 (0.47, 1.95)
Monocytes %, Med. Fold Change (95% CI) from Day 1 ([3]; 27–29 Days from C1, N=10): 0.84 (0.26, 1.06)
Neutrophils % + bands, Med. Fold Change (95% CI) from Day 1 ([3]; 27–29 Days from C1, N=10): 0.97 (0.78, 1.30)
